# Data taken from paper PMC2646813 (Journal of biomolecular screening, 2008).
# Structures can show the parent of a compound that is named as a salt. Where two headings read alike, the source gives them in different places.
# Key:
# PPARα = target: T1, PPARα (Mus musculus, UniProt P23204); assay: Transactivation assay, acyl-CoA oxidase reporter; format: cell-based; conditions: for Increase of PPARα transactivation (percentage change from no-compound control): basal, absence of glucose (Fig. 2C open bars); for Effect on clofibrate-induced PPARα transactivation: absence of glucose (Fig. 2D open bars)
# T1 sequence (P23204 1-468): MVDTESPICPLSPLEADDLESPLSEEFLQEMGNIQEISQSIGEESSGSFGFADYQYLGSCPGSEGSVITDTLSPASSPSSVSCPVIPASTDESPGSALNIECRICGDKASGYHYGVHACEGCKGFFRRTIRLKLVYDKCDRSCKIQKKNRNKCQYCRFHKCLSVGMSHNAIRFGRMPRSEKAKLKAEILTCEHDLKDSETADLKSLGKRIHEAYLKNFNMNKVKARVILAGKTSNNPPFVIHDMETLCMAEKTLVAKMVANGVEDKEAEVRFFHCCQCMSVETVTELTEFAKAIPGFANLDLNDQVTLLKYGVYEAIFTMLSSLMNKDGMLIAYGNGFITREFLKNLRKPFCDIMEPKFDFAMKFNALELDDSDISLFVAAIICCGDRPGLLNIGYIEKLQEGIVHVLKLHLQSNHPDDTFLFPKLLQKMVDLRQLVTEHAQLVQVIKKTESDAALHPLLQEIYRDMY
# Procedure, shortened: (§1)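 COS-7 cells in 24-well plates transfected with 0.4 μg full-length pSG5-PPARα, alone or with pSG5-mRXRα; 0.4 μg PPRE3-TK-LUC reporter; 0.04 μg pRL-CMV. Then serum-free, glucose-free DMEM for 2 h. Compound (10 μM) added at 0 or 20 mM glucose, ±10 μM clofibrate, for 24 h. Firefly luciferase normalized to Renilla. Results given as percentage of clofibrate-induced PPARα activity, or percentage change from no-compound control; mean ± SEM, n = 3.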
# PPARαΔAB [1] = target: T2, PPARαΔAB (Mus musculus, UniProt P23204); format: binding, murine
# T2 sequence (P23204 101-468 limits assumed): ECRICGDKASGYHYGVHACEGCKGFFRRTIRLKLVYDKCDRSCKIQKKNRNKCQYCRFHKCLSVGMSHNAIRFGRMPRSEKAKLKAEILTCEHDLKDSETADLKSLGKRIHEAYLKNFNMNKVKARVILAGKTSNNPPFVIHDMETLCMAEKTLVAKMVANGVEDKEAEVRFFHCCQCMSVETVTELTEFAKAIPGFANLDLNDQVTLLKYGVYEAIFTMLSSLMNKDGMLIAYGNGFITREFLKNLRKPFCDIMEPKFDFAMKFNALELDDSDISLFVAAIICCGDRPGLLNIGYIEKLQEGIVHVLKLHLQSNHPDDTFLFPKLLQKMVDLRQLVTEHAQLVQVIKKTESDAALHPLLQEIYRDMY
# Procedure, shortened: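 Intrinsic aromatic fluorescence quenching. 0.1 μM murine PPARαΔAB in 20 mM glucose in PBS titrated with test compound. Excitation 280 nm, emission 300–380 nm. Corrected for buffer, compound fluorescence and solvent. Kd calculated from maximal intensities, with double-reciprocal plots. Mean ± SEM, n = 3–4.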
# PPARαΔAB [2] = target: T2, PPARαΔAB; assay: Primary drug-screening assay: restoration of BODIPY-C16-CoA; format: binding, murine; conditions: 20 mM glucose; for Recovery (ability to restore acyl-CoA binding): compound 1.25 μM, 10 nM BODIPY-C16-CoA, 200 nM PPARαΔAB
# PPARα-RXRα heterodimers = target: T3, PPARα-RXRα heterodimers (Mus musculus, UniProt P23204); assay: Transactivation assay, acyl-CoA oxidase reporter; format: cell-based
# T3 sequence (P23204 1-468): T1 sequence (P23204 1-468)
# T3 sequence (P28700 1-467 partner): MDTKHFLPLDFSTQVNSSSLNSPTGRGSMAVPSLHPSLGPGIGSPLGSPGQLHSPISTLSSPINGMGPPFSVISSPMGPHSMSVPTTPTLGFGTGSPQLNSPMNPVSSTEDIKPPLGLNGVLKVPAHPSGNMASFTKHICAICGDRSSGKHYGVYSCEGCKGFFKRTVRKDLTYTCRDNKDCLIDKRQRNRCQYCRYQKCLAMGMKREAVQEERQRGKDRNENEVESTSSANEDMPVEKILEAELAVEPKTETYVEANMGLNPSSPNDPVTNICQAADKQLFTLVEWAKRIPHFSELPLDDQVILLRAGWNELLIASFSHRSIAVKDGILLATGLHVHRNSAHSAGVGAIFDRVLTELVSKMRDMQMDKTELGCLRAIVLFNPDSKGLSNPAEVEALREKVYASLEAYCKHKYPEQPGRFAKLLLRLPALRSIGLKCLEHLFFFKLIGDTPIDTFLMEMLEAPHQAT
# Procedure, shortened: as §1
# PPARαΔAB [3] = target: T2, PPARαΔAB; assay: Circular dichroism, PPARα secondary structure; set-up: species or system murine; conditions: 20 mM glucose, 0.8 μM PPARαΔAB; mean ± SEM (n = 4)
# Procedure, shortened: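 Murine PPARαΔAB (N-terminal truncation), expressed in E. coli BL21(DE3)pLysS and purified, at 0.8 μM with 0 or 20 mM glucose. Ten CD scans averaged per spectrum. Secondary structure fractions estimated by SELCON3, CDSSTR and CONTIN/LL. Mean ± SEM, n = 4; Student's t-test.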
# PPARαΔAB [4] = target: T2, PPARαΔAB; assay: PPARα binding assays to BODIPY-C16 fatty acid or fatty acyl-CoA; set-up: species or system murine; conditions: high glucose (20 mM)
# Procedure, shortened: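 50 nM BODIPY-C16 or BODIPY-C16-CoA prebound to 100 nM murine PPARαΔAB, then titrated with glucose. Excitation 460 nm, emission 490–540 nm. Background-corrected maximal intensities expressed as percentage change in binding versus the no-glucose control.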
# [5] = read-out: Kd (binding affinity of PPARα for each compound), 0.1 μM PPARαΔAB in 20 mM glucose in PBS, mean ± SEM (n = 3–4)
# [6] = compound 10 μM, 10 μM clofibrate, 20 mM glucose (Fig. 2F)
# [7] = compound 10 μM, 10 μM clofibrate
Structure (SMILES),Recovery (ability to restore acyl-CoA binding) (PPARαΔAB [2]) [%],Effect on clofibrate-induced PPARα-RXRα activity (PPARα-RXRα heterodimers; [6]),Kd (PPARαΔAB [1]) [nM],also measured
CCOC(=O)[C@H](CCc1ccccc1)N[C@@H](C)C(=O)N1CCC[C@H]1C(=O)O [Enalapril maleate],64.7,,26.3 ± 2.8,
CN1[C@@H]2CC[C@H]1C[C@@H](OC(=O)[C@H](CO)c1ccccc1)C2 [Hyoscyamine],86.4,,14.8 ± 2.8,
O=C1NS(=O)(=O)c2ccccc21 [Saccharin],81.3,,22.5 ± 2,Effect on clofibrate-induced PPARα transactivation (PPARα; [7]): significant increases
NC(=O)c1ccccc1O [Salicylamide],83.1,,25.8 ± 6,
"CN=C(N)NCCC[C@H](N)C(=O)O.Cl [Targinine hydrochloride, reference compound]",67.5,significantly decreased,,Increase of PPARα transactivation (percentage change from no-compound control) (PPARα; compound 10 μM): ≥ 50%; Kd (PPARαΔAB [1]; [5]): 33.5 ± 3.5 nM
OC[C@H]1OC(O)[C@H](O)[C@@H](O)[C@@H]1O (stereo partly drawn) [glucose],,,,"Turns (PPARαΔAB [3]): 20.2 ± 0.7%; Unordered (PPARαΔAB [3]): 30.7 ± 0.8 %; α-Helices Distorted, Hd (PPARαΔAB [3]): 10.8 ± 0.3 %; α-Helices Regular, Hr (PPARαΔAB [3]): 14.3 ± 0.3 %; β-Sheets Distorted, Sd (PPARαΔAB [3]): 8.8 ± 0.5 %; β-Sheets Regular, Sr (PPARαΔAB [3]): 14.4 ± 1.2 %; Increase of transactivation by glucose over clofibrate alone (PPARα-RXRα heterodimers; 10 μM clofibrate, 20 mM glucose, PPARα-RXRα heterodimers (Fig. 2B)): 3- to 4 fold; Effect of glucose on basal transactivation (PPARα-RXRα heterodimers; 20 mM glucose, no other ligand (Fig. 2A)): increased activity; Increase of transactivation by glucose over clofibrate alone (PPARα; 10 μM clofibrate, 20 mM glucose, PPARα alone (Fig. 2B)): 3- to 4 fold; Effect of glucose on basal transactivation (PPARα; 20 mM glucose, no other ligand, PPARα alone (Fig. 2A)): no significant effect; Effect of glucose on BODIPY-C16 (fatty acid) binding to PPARα (PPARαΔAB [4]; 50 nM BODIPY-C16, 100 nM PPARαΔAB (Fig. 1D)): not affected; Effect of glucose on BODIPY-C16-CoA binding to PPARα (PPARαΔAB [4]; 50 nM BODIPY-C16-CoA, 100 nM PPARαΔAB (Fig. 1C, 1D)): significantly decreased; Decrease in BODIPY-C16-CoA fluorescence intensity (PPARαΔAB [2]; plate assay controls): ~ 30%"
COc1cccc(OC)c1C(=O)N[C@@H]1C(=O)N2[C@@H]1SC(C)(C)[C@@H]2C(=O)O [methicillin sodium],,,,Direct binding to PPARα (change of intrinsic fluorescence) (PPARαΔAB [1]; 20 mM glucose): no binding

# More lines, main results first:
Recovery (ability to restore acyl-CoA binding) (PPARαΔAB [2]) [%],Effect on clofibrate-induced PPARα-RXRα activity (PPARα-RXRα heterodimers; [6]),Kd (PPARαΔAB [1]) [nM],Structure (SMILES),also measured
63.8,,,CC(=O)N[C@@H]1[C@@H](O)[C@H](O)[C@@H](CO)O[C@@H]1O [Acetylglucosamine],Increase of PPARα transactivation (percentage change from no-compound control) (PPARα; compound 10 μM): ≥ 50%; Kd (PPARαΔAB [1]; [5]): 33.3 ± 3 nM
82.0,significantly decreased,26.3 ± 3.2,CCCC1O[C@@H]2C[C@H]3[C@@H]4CCC5=CC(=O)C=C[C@]5(C)[C@H]4[C@@H](O)C[C@]3(C)[C@]2(C(=O)CO)O1 (stereo partly drawn) [Budesonide],
62.3,significantly decreased,21.9 ± 1.8,CC(=O)O[C@@H]1C[C@H]2C(C)(C)C(=O)C=C[C@]2(C)[C@H]2CC[C@@]3(C)[C@H](c4ccoc4)OC(=O)[C@H]4O[C@]43[C@@]21C [Gedunin],"Effect on clofibrate-induced PPARα-RXRα activity (PPARα-RXRα heterodimers; compound 10 μM, 10 μM clofibrate, absence of glucose (Fig. 2F)): significantly affected activity; Effect on basal PPARα-RXRα heterodimer activity (PPARα-RXRα heterodimers; compound 10 μM, with or without glucose (Fig. 2E)): decreased activity; Effect on clofibrate-induced PPARα transactivation (PPARα; [7]): decreases; Effect on basal PPARα activity (PPARα; compound 10 μM, with or without glucose (Fig. 2C)): significantly reduced"
68.6,significantly decreased,28.4 ± 2.3,NC(=O)c1cnccn1 [Pyrazinamide],
73.9,,31.4 ± 3.6,c1ccc(CC2=NCCN2)cc1 [Tolazoline hydrochloride],
97.1,significantly decreased,35.1 ± 3.7,"Cc1ccc(C(=O)c2ccc(CC(=O)O)n2C)cc1 [Tolmetin sodium, reference compound]",Increase of PPARα transactivation (percentage change from no-compound control) (PPARα; compound 10 μM): ≥ 50%
85.5,,,NCCCC(=O)O [g-aminobutyric acid],Kd (PPARαΔAB [1]; [5]): 29.5 ± 4.1 nM
